ARFGAP1 inh = inhibits rat ARF GTPase activating protein 1; Q62848; Arfgap1-stimulated ARF1 GTP hydrolysis, GDP FP detection; inhibition, % at 16.5 µM; actives 0.26% (n = 360,000);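 active = inhibition above a per-plate limit, mean inhibition of low control wells plus 3 SD, cut at about 25% in these data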;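 also: 0% = DMSO wells with enzyme and 100% = wells lacking Arfgap1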
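System: truncated rat Arfgap1 GAP domain / Benchmarks: high control wells lacking Arfgap1, low control full reaction with DMSO / Times: compound-enzyme preincubation 20 min, reaction 120 min, detection 60 min, 25 °C / Repeats: one replicate per compound / Also added: human ARF1(Δ1-17)-GTP substrate / Measured by: Tracer-displacement fluorescence polarization with EDTA stop, 620/688 nm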
LEDGF integ inh = blocks HIV-1 LEDGF/p75-dependent DNA integration. TR-FRET IN-LEDGF/p75 DNA integration, Eu/Cy5. inhibition, % at 3.7 µM. actives 0.64% (n = 370,000). AID 743269;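 active = inhibition above the screen-wide mean plus 3 SD, cut at about 13% in these data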;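 also: signal is the Cy5 over europium emission ratio at 671 and 618 nm; 0% = plate median of compound wells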
Casp6 inh = inhibitors of human caspase-6 | actives 0.53% (n = 350,000) | purified caspase-6, Z-VEID-R110 cleavage fluorescence | inhibition, % at 12.5 µM | AID 686996 | P55212;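 active = mean inhibition across replicates at least about 35%, with every replicate also reaching that limit, limit read from the data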;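 also: 0% = median of neutral control wells and 100% = no fluorescence left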
Target sequence (P55212 24-179 limits assumed): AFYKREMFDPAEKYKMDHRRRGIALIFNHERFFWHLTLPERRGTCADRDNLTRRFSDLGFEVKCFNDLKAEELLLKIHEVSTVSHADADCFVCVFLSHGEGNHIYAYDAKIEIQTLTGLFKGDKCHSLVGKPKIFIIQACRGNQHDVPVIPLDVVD
Target sequence (P55212 194-293 limits assumed): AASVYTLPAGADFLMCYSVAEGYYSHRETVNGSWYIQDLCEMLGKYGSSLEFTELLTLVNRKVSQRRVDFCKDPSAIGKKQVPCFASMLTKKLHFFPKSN
TDP2 inh = blocks human TDP2 phosphodiesterase activity. actives 0.34% (n = 370,000). recombinant TDP2, T5PNP hydrolysis, p-nitrophenol absorbance 415 nm. inhibition, % at 12.8 µM. O95551;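 active = inhibition above the mean of all tested compounds plus 3 SD, set per campaign, cut at about 25% in these data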;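 also: 0% = DMSO with enzyme and 100% = buffer with substrate but no TDP2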
Target sequence (O95551 whole entry, looked up): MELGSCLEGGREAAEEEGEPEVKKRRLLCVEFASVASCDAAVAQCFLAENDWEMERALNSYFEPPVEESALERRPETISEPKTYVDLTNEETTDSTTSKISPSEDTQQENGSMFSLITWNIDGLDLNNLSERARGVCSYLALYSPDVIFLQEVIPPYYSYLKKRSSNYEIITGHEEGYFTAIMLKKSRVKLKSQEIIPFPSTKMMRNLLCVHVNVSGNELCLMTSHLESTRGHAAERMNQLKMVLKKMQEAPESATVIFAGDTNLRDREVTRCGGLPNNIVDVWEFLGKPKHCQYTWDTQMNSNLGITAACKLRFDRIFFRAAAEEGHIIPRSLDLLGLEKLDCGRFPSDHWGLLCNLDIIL
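Incubation: 2 h at 37 °C; Test system: recombinant human TDP2; Quantity: enzyme 120 nM; Read-out basis: percent inhibition; Medium: 50 mM Tris-HCl pH 7.5 with Mg2+, KCl, DTT, BSA; Repeats: single replicate; Compound: 12.8 µM single point, 1% DMSO; Signal: epi absorbance; Reagent: 5 mM T5PNP chromogenic substrate; Benchmarks: no-enzyme high, DMSO-plus-enzyme low.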
ASAP1 inh = blocks human ASAP1-stimulated Arf1 GTP hydrolysis; Q9ULH1; GDP FP detection; inhibition, % at 16.5 µM; actives 0.19% (n = 360,000);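 also: 0% = vehicle with enzyme and substrate and 100% = no enzyme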
TDP2 confirm = human TDP2 inhibition, confirmation; shares compounds with TDP2 inh; recombinant human TDP2, absorbance read-out; inhibition, % at 12.8 µM; actives 22% (n = 1,100); AID 743263;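 also: 0% = vehicle with enzyme and 100% = no enzyme buffer only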
* hit, by the source's call; / = not tested or not shown. In the library only some 1.3% were active in any assay of this set; here they are far more common. Rule as the data show it, unless noted: active = inhibition above about 25%; inactive = the rest.

SMILES	ARFGAP1 inh	LEDGF integ inh	Casp6 inh	TDP2 inh	ASAP1 inh	TDP2 confirm
CC(=O)Nc1ccc(C2=NN(C)C(=NCc3ccccc3)SC2)cc1	5	7	0	29*	2	5
CCN(CC)c1ccc(/C=C2\C(=O)N(c3nnc(C)c(=O)[nH]3)N=C2C)cc1	-8	4	36*	26*	5	4
CCOC(=O)c1cnc(SC)nc1N1CCCC1	10	-2	0	29*	-3	-6
O=C(NCC[C@@H]1CC[C@H](NS(=O)(=O)Cc2ccccc2)[C@@H](CO)O1)C1CC1	/	/	3	/	/	/
Cc1ccc(S(=O)(=O)N(C)CC(=O)Nc2cccc(C)n2)cc1	-8	-1	/	80*	7	7
CCN1CCN(C2=C(NS(=O)(=O)c3ccc(Br)cc3)C(=O)c3ccccc3C2=O)CC1	-3	9	68*	28*	5	23
CC(=O)Nc1ccc(/C=C2\CCc3ccccc3C2=O)cc1	7	-2	3	26*	11	-9
O=C(CCC1CCCCC1)NCc1ccc(F)cc1	-3	-2	-2	6	-10	/
COc1ccc(NC(=O)CN(C)S(=O)(=O)c2ccc(Br)s2)cc1	4	1	-1	25*	10	1
Oc1ccc2ccccc2c1C=NC12CN3CCN(CN(C3)C1)C2	0	24*	/	53*	-4	36*
CCCNC(=O)C[C@H]1CC[C@@H]2[C@H](COC[C@@H](O)CN2C(=O)Nc2c(C)noc2C)O1	/	/	1	/	/	/
Cn1c(CCN2CCCCC2)nc2cc(NC(=O)C3CCCCC3)ccc21	7	1	/	8	8	/
Cc1ccc(/C=C2\S/C(=N/S(=O)(=O)c3cccs3)NC2=O)cc1	-8	-2	1	4	-10	/
COc1cccc(/C=C2\Oc3cc(OCC(=O)N4CCCC4)ccc3C2=O)c1OC	4	-1	2	-3	12	/
CCN1CCN(CC(O)COC(c2ccccc2)c2ccccc2C)CC1 (stereo unspecified)	1	3	-6	27*	14	19
C[C@H](CO)N1C[C@H](C)[C@H](CN(C)S(=O)(=O)c2cn(C)cn2)Oc2ccc(NS(=O)(=O)c3cccs3)cc2C1=O	/	/	-1	/	/	/
O=C(O)C1Cc2ccccc2CN1C(=O)c1ccccc1 (stereo unspecified)	10	0	/	19	4	/
Cc1cc2oc(C(=O)NCCc3ccc(S(N)(=O)=O)cc3)c(C)c2cc1C	7	-5	-1	30*	-9	3
O=C1CC(=O)N(Cc2cccs2)C(=O)N1	0	1	/	-1	7	/
O=C1NC(=O)/C(=C/c2ccccc2OCc2ccccc2)S1	0	3	4	25*	-10	12
CN(Cc1ccccc1)C(=O)COC(=O)/C=C/c1ccco1	-16	2	9	15	-2	/
CC(=O)Nc1ccc(S(=O)(=O)Nc2nc3ccccc3nc2Nc2cccc(O)c2)cc1	11	1	3	-3	15	/
CC(=O)c1ccc(OCC(O)COc2ccc(C(C)=O)cc2)cc1	15	3	/	2	3	/
CCN(CC)c1ccc2cc(-c3nc(-c4cc5ccccc5oc4=O)cs3)c(=O)oc2c1	1	1	-2	32*	4	5
O=C(N/N=C/c1cc(Cl)ccc1O)c1cccnc1	5	-5	-9	60*	7	-13
SMILES	ARFGAP1 inh	LEDGF integ inh	Casp6 inh	TDP2 inh	ASAP1 inh	TDP2 confirm
C[C@H]1[C@@H](OC(=O)NCc2cccnc2)CC[C@@]23CCCN2C(=O)CCC[C@@H]13	/	-1	/	3	/	/
CC(=O)c1cccc(NC(=O)NCCc2c[nH]c3ccccc23)c1	-5	4	-2	-3	1	/
O=C(NCC(c1ccco1)N1CCOCC1)c1c(F)cccc1F (stereo unspecified)	-5	-2	-1	25*	2	-2
CC1=NN(c2ccc(F)cc2)C(=O)C1C(c1cccc(O)c1)c1c(C)[nH]n(-c2ccc(F)cc2)c1=O (stereo unspecified)	16	39*	/	89*	2	48*
CCCCCNC(=O)C(C1CC1)n1c(=O)c(-c2ccco2)nc2ccccc21 (stereo unspecified)	-7	2	14	54*	-7	-6
O=c1cc(CN2CCN(c3ccc(Cl)c(Cl)c3)CC2)c2ccccc2o1	1	3	-2	-5	-9	/
COc1ccc(NS(=O)(=O)c2ccc(N3CCCC3=O)cc2)cn1	-11	-1	-2	-8	-7	/
COc1ccc(NC(=O)c2ccc(-n3c(C)ccc3C)cc2)c(OC)c1	-9	3	1	30*	-12	-9
CC1(C)SC2c3ccccc3C(=O)N2[C@@H]1C(=O)NCCCN1CCOCC1 (stereo partly specified)	-8	-2	/	-9	6	/
Oc1cncc(Cc2ccccc2)c1	1	-1	1	25*	3	-13
Cc1ccc2nc(N/C(=N/S(=O)(=O)c3ccc(F)cc3F)c3ccccc3)sc2c1	-7	-2	-3	-3	8	/
CCCNS(=O)(=O)c1ccc(CCC(=O)N2CCN(c3ccc(OC)cc3)CC2)cc1	-2	-3	1	-11	-4	/
CCOc1ccc(NC(=O)CN(C)C(=O)c2ccccc2OCc2c(C)noc2C)cc1OCC	-5	-2	-239	26*	0	10
COc1ccc2nc(SCC(=O)NC(C)(C)C)[nH]c2c1	-3	-5	/	1	4	/
CC(=O)OCC1=C(C(=O)O)N2C(=O)[C@@H](NC(=O)Cc3ccccc3)[C@H]2SC1	-15	0	4	-6	-2	/
CCCn1c(N)c(N(CCOC)C(=O)c2cc(-c3ccco3)nc3ccccc23)c(=O)[nH]c1=O	-13	13	27	-7	13	/
COc1ccccc1C(=O)Nc1ccc2ccccc2c1	2	-4	-2	7	12	/
COc1ccc(NC(=O)CN2CCN(CC(=O)Nc3cc(OC)cc(OC)c3)CC2)cc1	-7	2	/	-5	11	/
CC(C)NC(=O)Nc1ccc2c(c1)C(=O)N([C@H](C)CO)C[C@@H](C)[C@H](CN(C)C(=O)Nc1cccc3ccccc13)O2	/	/	-5	/	/	/
N#CC(=C=[N-])c1nc2ccccc2nc1-[n+]1ccccc1	-2	-4	-5	4	1	/
C#CCn1c(=NC(=O)c2ccccc2[N+](=O)[O-])sc2cc(S(C)(=O)=O)ccc21	-2	-4	/	12	-5	/
Cc1ccccc1S(=O)(=O)N1CCN(C)CC1	11	-2	-1	6	3	/
CCOC(=O)N1CCN(C2=C(NS(=O)(=O)c3ccccc3)C(=O)c3ccccc3C2=O)CC1	33*	22*	6	64*	29*	11
Cc1cc(C)c(C#N)c(SCC(=O)N(CCC#N)c2ccc3c(c2)OCCO3)n1	0	4	0	25*	-14	1

Screening results from PubChem.
